Measured values published in ChEMBL document CHEMBL4145453, “Synthesis, physicochemical properties, and biological activity of bile acids 3-glucuronides: Novel insights into bile acid signalling and detoxification” (Eur J Med Chem, 2018).
In brackets after ≈: the same amount, converted by molar mass.

Assays:
[1] = biological target: T1, Bile acid receptor (Homo sapiens, UniProt Q96RI1); assay: Agonist activity at GST-tagged FXR-LBD (unknown origin) assessed as biotin-labeled SRC-1 recruitment after 30 mins by Alpha Screen assay
T1 sequence (Q96RI1 whole entry): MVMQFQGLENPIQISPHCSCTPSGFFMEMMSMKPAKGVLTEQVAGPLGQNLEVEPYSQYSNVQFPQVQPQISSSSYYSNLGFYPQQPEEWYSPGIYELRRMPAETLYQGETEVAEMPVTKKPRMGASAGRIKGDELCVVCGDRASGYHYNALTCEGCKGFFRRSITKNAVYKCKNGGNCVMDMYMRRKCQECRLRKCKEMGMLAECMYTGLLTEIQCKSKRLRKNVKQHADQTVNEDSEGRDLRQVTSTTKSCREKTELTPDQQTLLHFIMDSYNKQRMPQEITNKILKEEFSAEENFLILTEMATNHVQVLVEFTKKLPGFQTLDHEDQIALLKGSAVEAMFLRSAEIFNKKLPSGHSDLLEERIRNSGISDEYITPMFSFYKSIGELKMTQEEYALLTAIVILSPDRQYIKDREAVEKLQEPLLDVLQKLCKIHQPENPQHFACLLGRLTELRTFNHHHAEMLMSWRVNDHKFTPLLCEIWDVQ

[2] = biological target: T2, Bile acid receptor (Homo sapiens) (UniProt Q96RI1); assay: Agonist activity at GST-tagged FXR-LBD (unknown origin) assessed as biotin-labeled SRC-1 recruitment after 30 mins by Alpha Screen assay relative to CDCA
T2 sequence (whole entry): T1 sequence (Q96RI1 whole entry)
In short: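 GST-FXR-LBD (10 nM) with biotinylated SRC-1 peptide (30 nM), anti-GST acceptor and streptavidin donor beads; buffer 50 mM Tris pH 7.4, 50 mM KCl, 0.1% BSA, 1 mM DTT. Compound in DMSO, 30 min r.t., then beads 4 h dark r.t.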

[3] = Solubility of the compound in pH 1 HCl solution at 300 uM after 24 hrs by HPLC-ESI-MS analysis; type: physicochemical
In short: (§1)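 Dried 1 mM stock (300 µL) was redissolved in 1 mL PBS pH 7.4 or acid solution pH 1.0 (nominal about 300 µM). Stirred 24 h at r.t., centrifuged, diluted 1:100 or 1:10, then quantified by HPLC-ESI-MS/MS in MRM mode against a 6-point calibration (0.01–10 µM).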

[4] = biological target: albumin (Bos taurus, UniProt P02769); assay: Binding affinity to bovine serum albumin at 10 uM after 24 hrs by equilibrium dialysis method; type: ADME; conditions: cattle, read-out: PB (converted)
[5] = Octanol-HCl distribution coefficient, log P of the compound at pH 1 at 1 uM after 24 hrs by shake flask method; type: physicochemical
In short: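 Shake-flask method, 1 µM bile acid in mutually pre-saturated 1-octanol/DPBS pH 7.4 or 1-octanol/HCl pH 1.0 (50:50). Equilibrated 24 h with stirring at r.t., then centrifuged. Aqueous-phase concentration before and after partition measured by HPLC-ESI-MS/MS.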

[6] = Solubility of the compound in pH 7.4 PBS buffer at 300 uM after 24 hrs by HPLC-ESI-MS analysis; type: physicochemical; in short: as §1

Sequence of albumin (P02769 whole entry): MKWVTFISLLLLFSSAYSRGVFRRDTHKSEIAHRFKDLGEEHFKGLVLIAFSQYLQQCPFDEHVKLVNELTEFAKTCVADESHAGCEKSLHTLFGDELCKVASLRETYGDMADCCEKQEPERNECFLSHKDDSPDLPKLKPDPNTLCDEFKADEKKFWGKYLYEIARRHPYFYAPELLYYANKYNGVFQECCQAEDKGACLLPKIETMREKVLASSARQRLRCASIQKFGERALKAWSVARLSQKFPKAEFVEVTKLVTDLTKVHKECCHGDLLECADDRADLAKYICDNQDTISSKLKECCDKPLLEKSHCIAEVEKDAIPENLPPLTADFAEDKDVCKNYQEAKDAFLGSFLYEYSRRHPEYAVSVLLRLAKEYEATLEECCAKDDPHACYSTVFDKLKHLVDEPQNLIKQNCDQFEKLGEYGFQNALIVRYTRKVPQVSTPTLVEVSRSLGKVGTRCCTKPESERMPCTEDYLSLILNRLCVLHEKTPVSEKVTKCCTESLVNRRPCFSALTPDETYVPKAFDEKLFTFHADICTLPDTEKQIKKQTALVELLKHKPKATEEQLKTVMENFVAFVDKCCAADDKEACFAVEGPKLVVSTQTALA

SMILES	EC50 [1]	Efficacy [2]	solubility at 24 h, 300 µM [3]	fraction unbound at 24 h, 10 µM [4]	logD at 24 h, 1 µM [5]	solubility at 24 h, 300 µM [6]
C[C@H](CCC(=O)O)[C@H]1CC[C@H]2[C@@H]3CC[C@@H]4C[C@H](O)CC[C@]4(C)[C@H]3C[C@H](O)[C@]12C [DEOXYCHOLIC ACID]	45 µM	7%				
C[C@H](CCC(=O)O)[C@H]1CC[C@H]2[C@@H]3[C@H](O)C[C@@H]4C[C@H](O)CC[C@]4(C)[C@H]3CC[C@]12C [CHENODIOL]			33 µM (≈ 13 µg/mL)	0.015	2.5	282 µM (≈ 111 µg/mL)
